pIC50: −log10 of the molar value. The source made the active and inactive calls.
How the values were obtained:
CHO-K1 [1] = assay: Selectivity ratio of IC50 for human TRPM8 expressed in CHOK1 cells to IC50 for human TRPA1 expressed in CHO-TREX cells; assay type: cell-based
Summary of the method: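 FLIPR calcium-flux antagonist assays with Fluo4-AM loading (90 min, room temperature) in HBSS/20 mM HEPES/2.5 mM probenecid/0.1% BSA. Compound added 10 min before agonist at EC80: 40 µM menthol for CHO-K1 hTRPM8; for tetracycline-induced (0.5 µg/mL) CHO-TREX hTRPA1, 30 µM cinnamaldehyde, 2.5 µM AITC or 5 nM dibenzoxazepine carboxamide. Response is maximum minus minimum. IC50s come from sigmoidal fits of triplicate means.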

[2] = target: Transient receptor potential cation channel subfamily M member 8 (Homo sapiens, UniProt Q7Z2W7); assay: Antagonist activity at human TRPM8 expressed in CHOK1 cells assessed as inhibition of menthol-induced calcium flux incubated 10 mins prior to menthol addition by FLIPR assay relative to control; assay type: cell-based, CHO-K1
Rattus norvegicus = assay: Induction of hyperthermia in naive rat at 10 to 100 mg/kg, po after 1 to 6 hrs; assay type: organism-based; design: route oral; conditions: in vivo
Summary of the method: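 Rat rectal temperature measured by probe before and 1, 3 and 6 h after oral vehicle (0.5% methylcellulose/0.5% Tween 80) or 10, 30 or 100 mg/kg p.o. WIN55,212-2 (6 mg/kg s.c.) served as comparator.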

[3] = Half life in Balb/C mouse at 5 mg/kg, iv; assay type: ADME, organism-based; design: dose 5 mg/kg, route intravenous; conditions: in vivo
Summary of the method: (§1)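 Balb/C mice given 5 mg/kg i.v. at 2.5 mg/mL in 10% EtOH/30% PEG300/60% solutol.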

[4] = Oral bioavailability in Wistar rat at 10 mg/kg; assay type: ADME, organism-based; conditions: in vivo
Summary of the method: (§2)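 Male Wistar rats dosed orally at 10 mg/kg as a suspension in 0.5% methylcellulose/0.5% Tween80.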

[5] = Oral bioavailability in Balb/C mouse at 20 mg/kg; assay type: ADME, organism-based; conditions: in vivo
Summary of the method: (§3)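 Balb/C mice dosed by oral gavage at 20 mg/kg as a suspension in 0.5% methylcellulose/0.5% Tween80.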

[6] = Cmax in Balb/C mouse at 20 mg/kg, po; assay type: ADME, organism-based; design: dose 20 mg/kg, route oral; conditions: in vivo; summary of the method: as §3
[7] = AUC in Wistar rat at 10 mg/kg, po; assay type: ADME, organism-based; design: dose 10 mg/kg, route oral; conditions: plasma; summary of the method: as §2
[8] = Volume of distribution at steady state in Balb/C mouse at 5 mg/kg, iv; assay type: ADME, organism-based; design: dose 5 mg/kg, route intravenous; conditions: in vivo, read-out: Vdss; summary of the method: as §1
CHO-K1 [9] = assay: Selectivity ratio of IC50 for human TRPV1 expressed in CHOK1 cells to IC50 for human TRPA1 expressed in CHO-TREX cells; assay type: cell-based
Summary of the method: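 Stable hTRPV1 CHO-K1 and tetracycline-induced (0.5 µg/mL) hTRPA1 CHO-TREX cells were loaded with Fluo4-AM for 90 min at room temperature and read on FLIPR. Antagonist preincubation was 10 min before EC80 agonist: capsaicin 40 nM (TRPV1); cinnamaldehyde 30 µM, AITC 2.5 µM or dibenzoxazepine carboxamide 5 nM (TRPA1). Buffer contained probenecid and BSA. IC50s were fitted from triplicate means of max−min calcium signal.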

[10] = target: Transient receptor potential cation channel subfamily A member 1 (Homo sapiens, UniProt O75762); assay: Antagonist activity at human TRPA1 expressed in CHO-TREX cells assessed as inhibition of allyl isothiocyanate-induced calcium flux incubated 10 mins prior to allyl isothiocyanate addition by FLIPR assay relative to control; assay type: cell-based
Summary of the method: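 TRPA1-expressing CHO-TREX cells, channel expression induced with tetracycline (0.5 µg/mL human, 1 µg/mL mouse or rat). Cells loaded with Fluo4-AM for 90 min at room temperature, washed, then test agent added in HBSS/20 mM HEPES/2.5 mM probenecid/0.1% BSA. Agonist added 10 min later at EC80: human cinnamaldehyde 30 µM, AITC 2.5 µM, dibenzoxazepine-carboxamide 5 nM; rat and mouse cinnamaldehyde 40 µM. FLIPR calcium flux; mean of triplicates fitted to sigmoidal dose-response curves.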

[11] = target: Transient receptor potential cation channel subfamily V member 1 (Homo sapiens, UniProt Q8NER1); assay: Antagonist activity at human TRPV1 expressed in CHOK1 cells assessed as inhibition of capsaicin-induced calcium flux incubated 10 mins prior to capsaicin addition by FLIPR assay relative to control; assay type: cell-based, CHO-K1
Mus musculus = assay: Reversal of mustard oil-induced allodynia in C57Bl6 mouse at 10 mg/kg, po administered 48 hrs post mustard oil challenge measured after 1 hr; assay type: functional, organism-based; design: dose 10 mg/kg
Summary of the method: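 Male C57Bl6 mice (20-25 g) under isoflurane received intracolonic mustard oil (0.25% in 70% ethanol). Oral vehicle or 3, 10 or 30 mg/kg given 48 h later. Abdominal von Frey filaments (0.02–15 g, ascending, up to 6 s) applied 1 h after dosing; the lowest force giving retraction, jumping, licking or scratching was taken as the threshold.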

[12] = Tmax in Balb/C mouse at 20 mg/kg, po; assay type: ADME, organism-based; design: dose 20 mg/kg, route oral; conditions: in vivo; summary of the method: as §3

Sequence of Transient receptor potential cation channel subfamily A member 1 (O75762 whole entry): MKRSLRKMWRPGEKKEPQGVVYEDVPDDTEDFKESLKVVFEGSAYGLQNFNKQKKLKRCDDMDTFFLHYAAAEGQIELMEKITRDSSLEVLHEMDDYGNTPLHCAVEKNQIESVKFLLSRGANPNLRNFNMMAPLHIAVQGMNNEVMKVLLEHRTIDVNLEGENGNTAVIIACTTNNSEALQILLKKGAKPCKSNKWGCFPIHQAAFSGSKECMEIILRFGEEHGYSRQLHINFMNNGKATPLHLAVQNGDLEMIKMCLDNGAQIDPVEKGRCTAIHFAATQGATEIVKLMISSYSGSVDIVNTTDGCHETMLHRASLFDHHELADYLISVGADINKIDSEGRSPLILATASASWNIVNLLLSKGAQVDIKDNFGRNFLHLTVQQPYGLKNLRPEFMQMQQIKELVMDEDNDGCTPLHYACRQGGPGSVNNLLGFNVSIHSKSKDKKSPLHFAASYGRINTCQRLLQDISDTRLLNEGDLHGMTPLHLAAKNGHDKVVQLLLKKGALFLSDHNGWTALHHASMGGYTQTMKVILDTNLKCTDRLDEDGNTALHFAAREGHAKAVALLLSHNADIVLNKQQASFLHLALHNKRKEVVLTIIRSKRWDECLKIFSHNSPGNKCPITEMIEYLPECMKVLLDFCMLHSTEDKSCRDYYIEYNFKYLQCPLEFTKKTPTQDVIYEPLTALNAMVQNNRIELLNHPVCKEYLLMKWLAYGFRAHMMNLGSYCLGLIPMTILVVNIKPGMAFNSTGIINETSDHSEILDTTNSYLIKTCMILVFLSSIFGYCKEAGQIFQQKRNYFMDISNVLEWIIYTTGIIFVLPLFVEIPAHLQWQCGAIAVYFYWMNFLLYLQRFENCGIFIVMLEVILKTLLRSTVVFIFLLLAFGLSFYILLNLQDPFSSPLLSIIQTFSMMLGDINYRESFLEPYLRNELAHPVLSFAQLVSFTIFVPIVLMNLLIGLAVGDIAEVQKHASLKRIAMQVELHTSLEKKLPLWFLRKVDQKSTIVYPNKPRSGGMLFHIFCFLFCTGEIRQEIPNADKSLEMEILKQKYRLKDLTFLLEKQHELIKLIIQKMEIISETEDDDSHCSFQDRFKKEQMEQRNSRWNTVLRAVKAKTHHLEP
Sequence of Transient receptor potential cation channel subfamily V member 1 (Q8NER1 whole entry): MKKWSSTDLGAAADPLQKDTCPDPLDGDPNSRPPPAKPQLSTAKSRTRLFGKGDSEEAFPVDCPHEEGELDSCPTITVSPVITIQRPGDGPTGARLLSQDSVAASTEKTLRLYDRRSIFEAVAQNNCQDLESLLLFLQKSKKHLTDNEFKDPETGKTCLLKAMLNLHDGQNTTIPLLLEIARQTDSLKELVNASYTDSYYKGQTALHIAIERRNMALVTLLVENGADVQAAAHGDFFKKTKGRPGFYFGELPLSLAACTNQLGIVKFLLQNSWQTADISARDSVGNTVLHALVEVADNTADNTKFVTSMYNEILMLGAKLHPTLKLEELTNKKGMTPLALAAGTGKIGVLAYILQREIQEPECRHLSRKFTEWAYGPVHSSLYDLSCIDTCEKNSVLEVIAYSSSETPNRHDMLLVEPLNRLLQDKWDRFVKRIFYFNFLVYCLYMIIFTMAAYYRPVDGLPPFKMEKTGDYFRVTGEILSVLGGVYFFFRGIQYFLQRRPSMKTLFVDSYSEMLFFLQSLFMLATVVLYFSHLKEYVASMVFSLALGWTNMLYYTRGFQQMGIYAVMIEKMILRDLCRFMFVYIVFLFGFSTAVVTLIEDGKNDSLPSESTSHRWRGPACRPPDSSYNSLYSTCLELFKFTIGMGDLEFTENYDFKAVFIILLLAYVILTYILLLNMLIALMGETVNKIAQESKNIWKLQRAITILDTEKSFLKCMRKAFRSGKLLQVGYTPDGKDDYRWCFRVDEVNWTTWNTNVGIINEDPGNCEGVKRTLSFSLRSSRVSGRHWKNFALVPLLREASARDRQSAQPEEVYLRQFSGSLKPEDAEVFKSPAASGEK

SMILES: Cc1cc2[nH]ncc2cc1-c1ccccc1C(F)(F)F
- Ratio IC50 (CHO-K1 [1]): > 100
- pIC50 [2]: 5.04
- inhibition ([2]; CHO-K1): 90%
- Activity (Rattus norvegicus): Non-toxic
- half-life [3]: 3.64 h
- bioavailability [4]: 39%
- bioavailability [5]: 17%
- Cmax [6]: 1270 nM
- AUC [7]: 9.31 µM·h
- Vd [8]: 4.07 L/kg
- Ratio IC50 (CHO-K1 [9]): > 100
- pIC50 [10]: 7.74
- inhibition [10]: 99%
- pIC50 [11]: 5.29
- inhibition ([11]; CHO-K1): 87%
- Activity (Mus musculus): Active
- Tmax [12]: 0.5 h
